Experimental data taken from ChEMBL document CHEMBL1153368, “Benzophenone-N-ethyl piperidine ether analogues--synthesis and efficacy as anti-inflammatory agent” (Bioorg Med Chem Lett, 2009).
The source made the active and inactive calls. The rule behind the calls is not given here.

Assays:
[1] = tested on: Mus musculus; test: Toxicity in carrageenan treated Albino mouse stomach assessed as gastric ulcer at 10 mg/kg, po administered 1 hr before carrageenan challenge measured after 4 hrs by hematoxilen eosine staining; assay type: organism-based; parameters: dose 10 mg/kg, route oral; details: in vivo
Procedure, shortened: (§1)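 Mice given oral doses suspended in 0.5% CMC (vehicle controls) for the carrageenan paw edema experiment. Animals sacrificed 4 h after the paw edema experiments. Liver, stomach and kidneys removed and fixed in 10% formalin, then sections scored microscopically for kidney edema and mononuclear cell infiltration, gastritis/ulceration, and liver fatty change, acute hepatitis/spotty necrosis and cholestasis.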

[2] = tested on: Mus musculus; test: Toxicity in carrageenan treated Albino mouse liver assessed as cholestasis at 10 mg/kg, po administered 1 hr before carrageenan challenge measured after 4 hrs by hematoxilen eosine staining; assay type: organism-based; parameters: dose 10 mg/kg, route oral; details: in vivo; procedure, shortened: as §1
[3] = tested on: Mus musculus; test: Antiinflammatory activity in Albino mouse assessed as inhibition of carrageenan-induced foot paw edema at 10 mg/kg, po administered 1 hr before carrageenan challenge measured after 2 hrs; assay type: functional
Procedure, shortened: (§2)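 Fasted mice (water free) dosed orally with suspensions in 0.5% CMC; controls received vehicle only. Right hind paw thickness measured with a dial gauge 1 h after dosing, then carrageenan-induced edema re-measured 2 h later. Effect expressed as percent inhibition of edema versus control; mean of n = 6.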

[4] = tested on: Mus musculus; test: Antiinflammatory activity against carrageenan-induced inflammation in Albino mouse air ppouch model assessed as number of polymorphonuclear leukocytes infiltration at 10 mg/kg, po administered 1 hr before carrageenan challenge measured after 4 hrs by air pouch test; assay type: functional
Procedure, shortened: (§3)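 Mice housed in groups of six, food withdrawn the day before with water free. Dosing by oral gavage in 0.5% CMC, with vehicle-only controls. Air pouch made by sc injection of 1 ml air over 3 days. On day 3, 1 ml of 10 mg/ml carrageenan (heat-sterilized, held at 37 °C) injected into the pouch, 1 h after dosing. Killed 4 h later; pouch lavaged with 3 ml PBS-heparin, spun 2000 rpm 15 min 4 °C, PMNL counted by Coulter Counter; n = 6.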

[5] = tested on: Mus musculus; test: Antiinflammatory activity in Albino mouse assessed as inhibition of carrageenan-induced foot paw edema at 100 mg/kg, po administered 1 hr before carrageenan challenge measured after 2 hrs; assay type: functional; procedure, shortened: as §2
[6] = tested on: Mus musculus; test: Antiinflammatory activity against carrageenan-induced inflammation in Albino mouse air ppouch model assessed as number of polymorphonuclear leukocytes infiltration at 100 mg/kg, po administered 1 hr before carrageenan challenge measured after 4 hrs by air pouch test; assay type: functional; procedure, shortened: as §3
[7] = tested on: Mus musculus; test: Toxicity in carrageenan treated Albino mouse kidney assessed as edema at 100 mg/kg, po administered 1 hr before carrageenan challenge measured after 4 hrs by hematoxilen eosine staining; assay type: organism-based; parameters: dose 100 mg/kg, route oral; details: in vivo; procedure, shortened: as §1
[8] = tested on: Mus musculus; test: Toxicity in carrageenan treated Albino mouse kidney assessed as […] mononuclear lymphocytes at 100 mg/kg, po administered 1 hr before carrageenan challenge measured after 4 hrs by hematoxilen eosine staining; assay type: organism-based; parameters: dose 100 mg/kg, route oral; details: in vivo; procedure, shortened: as §1
[9] = tested on: Mus musculus; test: Toxicity in carrageenan treated Albino mouse stomach assessed as gastric ulcer at 100 mg/kg, po administered 1 hr before carrageenan challenge measured after 4 hrs by hematoxilen eosine staining; assay type: organism-based; parameters: dose 100 mg/kg, route oral; details: in vivo; procedure, shortened: as §1
[10] = tested on: Mus musculus; test: Toxicity in carrageenan treated Albino mouse liver assessed as fatty change at 100 mg/kg, po administered 1 hr before carrageenan challenge measured after 4 hrs by hematoxilen eosine staining; assay type: organism-based; parameters: dose 100 mg/kg, route oral; details: in vivo; procedure, shortened: as §1
[11] = tested on: Mus musculus; test: Toxicity in carrageenan treated Albino mouse liver assessed as cholestasis at 100 mg/kg, po administered 1 hr before carrageenan challenge measured after 4 hrs by hematoxilen eosine staining; assay type: organism-based; parameters: dose 100 mg/kg, route oral; details: in vivo; procedure, shortened: as §1
[12] = tested on: Mus musculus; test: Toxicity in carrageenan treated Albino mouse liver assessed as acute hepatitis at 100 mg/kg, po administered 1 hr before carrageenan challenge measured after 4 hrs by hematoxilen eosine staining; assay type: organism-based; parameters: dose 100 mg/kg, route oral; details: in vivo; procedure, shortened: as §1
[13] = species: Mus musculus; test: animal or person; details: Albino, po, read-out: INH

Row | Compound | Activity [1] | Activity [2] | inhibition in vivo at 10 mg/kg [3] | Activity [4] | inhibition in vivo at 100 mg/kg [5] | Activity [6] | Activity [7] | Activity [8] | Activity [9] | Activity [10] | Activity [11] | inhibition [5] | Activity [12] | inhibition in vivo at 30 mg/kg [13]
1 | COc1ccc2c(c1)c(CC(=O)O)c(C)n2C(=O)c1ccc(Cl)cc1 [INDOMETHACIN] | Toxic | Non-toxic | 32.1% | 68.81 ×10⁵ /cm'3 |  |  |  |  |  |  |  |  |  | 
2 | Cc1cc(C(=O)c2ccccc2C)ccc1OCCN1CCCCC1 |  |  |  |  | 35.6% | 69.51 ×10⁵ /cm'3 | Non-toxic | Non-toxic | Non-toxic |  |  |  |  | 
3 | Cc1ccc(C(=O)c2ccc(OCCN3CCCCC3)c(C)c2)cc1 |  |  |  |  |  |  | Non-toxic | Non-toxic | Non-toxic | Non-toxic | Non-toxic | inactive |  | 
4 | Cc1cc(C(=O)c2ccccc2Br)ccc1OCCN1CCCCC1 |  |  |  |  | 51.4% | 56.25 ×10⁵ /cm'3 | Non-toxic | Non-toxic |  | Non-toxic | Non-toxic |  | Non-toxic | 
5 | Cc1cc(C(=O)c2ccc(F)cc2)ccc1OCCN1CCCCC1 |  |  |  |  | 60.6% | 32.41 ×10⁵ /cm'3 | Non-toxic | Non-toxic | Non-toxic | Non-toxic | Non-toxic |  | Non-toxic | 
6 | Cc1cc(C(=O)c2ccccc2)ccc1OCCN1CCCCC1 |  |  |  |  | 22.4% | 95.25 ×10⁵ /cm'3 | Non-toxic | Non-toxic |  |  |  |  |  | 
7 | Cc1cccc(C(=O)c2ccc(OCCN3CCCCC3)c(C)c2)c1 |  |  |  |  | 15.4% | 104.76 ×10⁵ /cm'3 | Non-toxic |  |  |  | Non-toxic |  | Non-toxic | 
8 | CCCCC1C(=O)N(c2ccccc2)N(c2ccccc2)C1=O [PHENYLBUTAZONE] |  |  |  |  | 53.3% | 53.28 ×10⁵ /cm'3 |  |  |  |  |  |  |  | 
9 | COc1ccc(C(=O)c2ccc(OCCN3CCCCC3)c(C)c2)cc1 |  |  |  |  | 51.4% | 56.26 ×10⁵ /cm'3 | Non-toxic | Non-toxic |  | Non-toxic | Non-toxic |  |  | 
10 | Cc1cc(C(=O)c2ccc(Cl)cc2Cl)ccc1OCCN1CCCCC1 |  |  |  |  | 68.7% | 30.15 ×10⁵ /cm'3 | Non-toxic | Non-toxic | Non-toxic | Non-toxic | Non-toxic |  |  | 
11 | COc1ccc2cc([C@H](C)C(=O)O)ccc2c1 [NAPROXEN] |  |  |  |  |  |  |  |  |  |  |  |  |  | 66.9%
12 | Cc1cc(C(=O)c2ccc(Br)cc2)ccc1OCCN1CCCCC1 |  |  |  |  | 67.5% | 31.75 ×10⁵ /cm'3 | Non-toxic | Non-toxic | Non-toxic | Non-toxic | Non-toxic |  | Non-toxic | 
13 | Cc1cc(C(=O)c2cccc(Cl)c2)ccc1OCCN1CCCCC1 |  |  |  |  | 51.4% | 56.26 ×10⁵ /cm'3 | Non-toxic |  | Non-toxic |  | Non-toxic |  |  | 
